Assay results published in PubChem BioAssay AID493081 (Broad Institute, 2011).
Activity calls are given as the source filed them.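 The calls were made as follows: active = fitted half-maximal dose of growth inhibition at or below ten times the top valid tested dose; inconclusive = flat fit with moderate inhibition, or poor fit quality; inactive = the rest.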

System: not listed separately
Experiment: Candida CaCi-2 inhibitors alongside fluconazole – CaCi-2 isolate, dry powder retest, no file, confirmation (AID 493081)
Settings: C. albicans CaCi-2 + fluconazole, Alamar Blue, 48 h; at 12 µM (top of the series)
Method in brief: (§1)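 Assay system: Candida albicans clinical isolate CaCi-2, fluconazole-resistant strain. Buffer or medium: RPMI/MOPS defined growth medium. Also added: fluconazole at 8 µg/mL throughout the growth period. Dosing: test compounds added by pin transfer. Incubation: 48 h compound at 37 °C, 2 h Alamar Blue, RT. Detection: Alamar Blue fluorescence, excitation 544 nm, emission 590 nm.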

Structure (SMILES)	activity change, negative = growth inhibition
COC(=O)CCCn1nc(-c2ccccc2)c2ccccc21	-23.8% (inactive)
COC(=O)Cn1nc(-c2ccccc2)c2ccc(C(F)(F)F)cc21	-26.8% (inactive)
O=C(Cn1c2ccccc2c2ccncc21)N1CCCCC1	-31.9% (inactive)
O=C1OCCC1n1nc(-c2ccccc2)c2ccccc21 (stereo not given)	-11.6% (inactive)
COC(=O)Cn1nc(-c2ccccc2)c2cccc(C(F)(F)F)c21	1.65% (inactive)
CCCCn1nc(-c2ccccc2)c2ccccc21	19.1% (inactive)
O=C(Cn1nc(-c2ccccc2)c2ccccc21)OC1CCC1	-23.5% (inactive)
FC(F)(F)c1ccc(-c2n[nH]c3ccccc23)cc1	-27.3% (inactive)
CCC(=O)Cn1nc(-c2ccccc2)c2ccccc21	-16.1% (inactive)
O=C(O)Cn1nc(-c2ccccc2)c2ccccc21	-9.2% (inactive)
COc1ccc(-c2n[nH]c3ccccc23)cc1	-24.1% (inactive)
COC(=O)C(C)(C)n1nc(-c2ccccc2)c2ccccc21	-6.64% (inactive)

System: C. albicans CaCi-2 (fluconazole-resistant clinical isolate) + fluconazole, Alamar Blue, 48 h
Experiment: as above
Settings: not given
Method in brief: as §1

Structure (SMILES)	AC50
O=C(Cn1c2ccccc2c2nc3n(c(=O)c21)CCS3)N1CCCCC1	606 nM
O=C(Cn1c2ccc(F)cc2c2nc3n(c(=O)c21)CCS3)N1CCCCCC1	629 nM
O=C(Cn1c2ccccc2c2nc3n(c(=O)c21)CCS3)N1CCOCC1	1610 nM
O=C(Cn1c2ccc(F)cc2c2nc3n(c(=O)c21)CCS3)N1CCCCC1	413 nM
CCN(CC)C(=O)Cn1c2ccccc2c2nc3n(c(=O)c21)CCS3	7430 nM
COC(=O)Cn1nc(-c2ccccc2C)c2ccccc21	6140 nM
COC(=O)Cn1nc(-c2cccc(F)c2)c2ccccc21	8120 nM
COC(=O)Cn1nc(-c2ccc(F)cc2)c2ccccc21	8180 nM
O=C(Cn1c2ccc(F)cc2c2nc3n(c(=O)c21)CCS3)N1CCCC1	608 nM
CC1CCN(C(=O)Cn2c3ccccc3c3nc4n(c(=O)c32)CCS4)CC1	1790 nM
CCN(CC)C(=O)Cn1c2ccc(F)cc2c2nc3n(c(=O)c21)CCS3	69 nM
O=C(Cn1c2ccccc2c2nc3n(c(=O)c21)CCS3)N1CCCC1	835 nM
COC(=O)Cn1nc(-c2ccccc2)c2ccccc21	1270 nM
